Bioassay records deposited in PubChem by Johns Hopkins Ion Channel Center.
MrgX1 agonist: activates human MrgX1 receptor signaling; MrgX1-HEK293 cells, Fluo-4 calcium fluorescence, agonist mode; hits give high values; 310,000 compounds, 0.44% hits; B-score at 10 µM; Q96LB2; AID 588627;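 active = calcium response B-score plate-corrected fluorescence ratio at least 3 library SD, with starting fluorescence B-score inside 5 SD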
Target sequence (Q96LB2 whole entry, looked up): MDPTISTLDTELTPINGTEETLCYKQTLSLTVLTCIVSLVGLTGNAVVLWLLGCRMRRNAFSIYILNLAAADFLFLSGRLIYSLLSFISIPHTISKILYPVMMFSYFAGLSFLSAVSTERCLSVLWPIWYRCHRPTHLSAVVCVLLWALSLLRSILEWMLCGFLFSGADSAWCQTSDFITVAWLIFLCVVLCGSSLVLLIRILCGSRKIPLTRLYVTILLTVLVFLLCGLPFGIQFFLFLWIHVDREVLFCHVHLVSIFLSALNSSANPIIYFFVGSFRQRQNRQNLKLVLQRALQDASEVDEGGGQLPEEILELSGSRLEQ
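Test system: HEK293 cells stably expressing human MrgX1 receptor; amount: 15,000 cells per well; doses: compound delivered in addition one of three; times: overnight plating before 1 h dye loading; detection: Fluo-4 NW calcium-flux fluorescence, kinetic read; read-out basis: B-scored fluorescence response ratio; controls: positive and negative controls per plate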
MrgX1 allo act: allosterically activates human MrgX1 receptor signaling; Q96LB2; MrgX1-HEK293, Fluo-4 calcium flux, FDSS; hits give high values; B-score at 10 µM; 310,000 compounds, 0.63% hits; AID 588675;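 active = plate-corrected calcium response at least 3 library SD above typical, normal starting fluorescence, not activating the receptor alone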;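 note: compound read alongside a low EC10 to EC30 dose of BAM8-22 agonist; peak minus trough fluorescence over baseline measured at the second addition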
RGS4 block: human RGS4 inhibition. HEK293 M3R/RGS4 inducible, Fluo-4 calcium flux; hits give high values; triggered by carbachol at its EC20. B-score at 10 µM. 310,000 compounds, 0.45% hits;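 active = B-score, a plate-corrected calcium signal, over three deviations above library mean, with baseline fluorescence within five deviations of library mean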;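 note: RGS4 expression induced by doxycycline in cells with stable M3 receptor; B-score is computed from the integrated fluorescence ratio over baseline after carbachol; higher B-score means a larger calcium signal and so more RGS4 inhibition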
Target sequence (P49798 whole entry, looked up): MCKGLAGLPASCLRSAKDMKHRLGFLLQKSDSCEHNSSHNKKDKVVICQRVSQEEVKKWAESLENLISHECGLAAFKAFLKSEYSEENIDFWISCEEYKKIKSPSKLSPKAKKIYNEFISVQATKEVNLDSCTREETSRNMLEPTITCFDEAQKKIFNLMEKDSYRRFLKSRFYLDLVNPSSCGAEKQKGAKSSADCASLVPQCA
RGS4 act: RGS4 potentiation or activation; B-score at 10 µM; 310,000 compounds, 0.92% hits; HEK293 M3R/inducible RGS4, carbachol calcium flux Fluo4; hits give low values;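 active = B-score of the integrated calcium signal more than 4 SD below the library mean, with starting fluorescence not abnormally high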;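 note: negative B-score means reduced calcium response which marks RGS4 activation or potentiation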
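Detection: kinetic calcium fluorescence imaging with Fluo4-AM dye, 2 µM / Material: HEK293 cells with stable M3R and inducible RGS4 / Schedule: recording 10 s baseline at 1 Hz, 100 s post-agonist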
MrgX1 antagonist: blocks BAM8-22 activation of human MrgX1 receptor; MRGX1-HEK293 calcium flux, Fluo-4, BAM8-22 antagonism; hits give low values; B-score at 10 µM; 310,000 compounds, 1.3% hits;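 active = calcium-response B-score plate-corrected more than 3 library SD below zero, starting fluorescence within 5 deviations, no agonist response on first addition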;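 note: peak minus trough fluorescence over baseline after final BAM8-22 challenge near maximal dose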
MrgX1 antag conf: human MrgX1 receptor antagonism, re-confirmation screen. 2,300 compounds, 19% hits. shares compounds with MrgX1 antagonist. AID 602420. remaining BAM8-22 calcium response % of control (hits give low values), % at 10 µM. MrgX1-HEK293, BAM8-22 calcium flux, Fluo-4; hits give low values;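 active = remaining agonist calcium response no higher than 100% minus 3 SD of agonist-only control wells, with starting fluorescence near control levels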;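 note: agonist BAM8-22 given at a near maximal EC90 to ECmax level; peak minus minimum fluorescence divided by baseline after agonist addition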
HEK293 Ca flux: MrgX1 antagonist counter-screen hit in parental HEK293 cells. shares compounds with MrgX1 antagonist. Fluo-4 calcium fluorescence, FDSS. fluorescence ratio F(max-min)/F0 at 10 µM. 4,000 compounds, 2% hits. AID 624111;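 active = duplicate-averaged calcium fluorescence ratio at least three times the standard deviation of buffer wells, a nonspecific response in parental cells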
HEK293 Ca counter: counter-screen for MrgX1 allosteric activators: effect in parental HEK293 cells | shares compounds with MrgX1 antagonist | parental HEK293 calcium flux, Fluo-4 fluorescence ratio; hits give high values | fluorescence ratio F(max-min)/F0 at 10 µM | 4,000 compounds, 0.4% hits | AID 624114;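 active = calcium fluorescence ratio, averaged over duplicates, at least 3 SD of the buffer-well ratio, meaning a nonspecific response in receptor-free cells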;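 note: untransfected parental HEK293 lacking MrgX1 used as counterscreen for MrgX1 allosteric activators; fluorescence change taken during the second addition on a kinetic imager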
HEK293 Ca cntr2: activity in parental HEK293 cells lacking MrgX1 receptor | shares compounds with MrgX1 antagonist | Fluo-4 calcium fluorescence (FDSS); hits give high values | fluorescence ratio F(max-min)/F0 at 10 µM | 4,000 compounds, 8.7% hits | AID 624115;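 active = calcium fluorescence ratio at least three times the spread of buffer wells, meaning a non-specific response in parental cells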
Starred values were filed as active, the others as inactive; i = inactive; . = no result given. The list is not random: actives were taken first. Their share in the collection is about 3.5%.

SMILES | MrgX1 agonist | MrgX1 allo act | RGS4 block | RGS4 act | MrgX1 antagonist | MrgX1 antag conf | HEK293 Ca flux | HEK293 Ca counter | HEK293 Ca cntr2
COCCCN1C(=O)C2C(C(=O)Nc3cccc(Cl)c3)C3C=CC2(O3)C1C(=O)NC1CCCCC1 (centres undefined) | i | i | i | i | i | . | . | . | .
O=C(Nc1cc(Cl)cc(Cl)c1)c1ccno1 | i | i | i | i | -4.53* | i | i | i | i
Nc1no[n+]([O-])c1-c1ccccc1 | i | i | i | i | i | . | . | . | .
CCN(CC)CCNc1ccnc2cc(Cl)ccc12 | i | i | i | i | i | . | . | . | .
O=C(CSCc1ccco1)c1ccc(Cl)s1 | i | i | i | i | i | . | . | . | .
O=c1c2ccccc2nc(-c2ccccc2Cl)n1O | i | i | i | i | i | . | . | . | .
CC(=O)C1=C(C)NC(=O)CC1c1ccc(Br)cc1 (centres undefined) | i | i | i | i | i | . | . | . | .
O=C(O)C1=C(C(=O)N2CCN(C(=O)c3ccco3)CC2)CCCC1 | i | i | i | i | -5.56* | i | i | i | i
c1ccc(-c2csc3ncnc(NCc4ccccn4)c23)cc1 | i | i | i | i | -5.61* | i | i | i | i
CCN(Cc1cc2cc(C)ccc2[nH]c1=O)C(=O)c1cccc([N+](=O)[O-])c1 | i | i | i | i | i | . | . | . | .
O=C(Nc1ccc(CN2CCOCC2)cc1)c1cc2ccccn2n1 | i | i | i | i | -4.86* | i | i | i | i
Nc1nc(CN2CCN(Cc3ccc4c(c3)OCO4)CC2)nc(Nc2ccccc2)n1 | i | i | i | i | i | . | . | . | .
COc1ccc(NC(=O)c2cc(-c3cccc(OC)c3)on2)cc1 | i | i | i | i | i | . | . | . | .
CCOC(=O)c1cc([N+](=O)[O-])sc1NC(=O)c1ccc(S(=O)(=O)N2CC3(C)CC2CC(C)(C)C3)cc1 (centres undefined) | i | i | i | -9.09* | -11.1* | i | 0.478* | i | i
COCCNC(=O)c1ccc2c(c1)ncn2-c1cccc(C)c1 | i | i | i | i | i | . | . | . | .
O=C1CC(c2cccc(Oc3ccccc3)c2)NC(=O)N1 (centres undefined) | i | i | i | i | -8.19* | i | i | i | i
COc1ccc(CN2C3CCCC2CC(NC(=O)Nc2cccc(C)c2)C3)cc1 (centres undefined) | i | i | i | i | -7.92* | 72.1%* | i | i | i
COc1ccc(NC(=O)CN2C(=O)NC(C)(c3ccccc3)C2=O)cc1Cl (centres undefined) | i | i | i | i | i | . | . | . | .
Cc1ccc(NC(=O)c2cccc(Oc3ccc([N+](=O)[O-])cc3)c2)c(C(=O)O)c1 | i | i | i | i | i | . | . | . | .
CCOc1ccc(NC(=O)CC2C(=O)NCCN2C(=O)Nc2ccccc2)cc1 (centres undefined) | i | i | i | i | i | . | . | . | .
Cn1c(=O)n(Cc2ccc(Br)cc2)c2ccccc21 | i | i | i | i | -9.34* | i | i | i | i
O=C(c1cn(CC(=O)N2CCCCC2)c2ccccc12)C1CC1 | i | i | i | i | -4.97* | i | i | i | i
O=C(CN1C(=O)NC2(CCCC2)C1=O)Nc1ccccc1N1CCCCC1 | i | i | i | i | i | . | . | . | .
COc1ccc(/C=N/n2c(N)nc3ccccc32)cc1OC | i | i | . | . | -8.56* | i | i | i | i
